High-throughput results as filed in PubChem BioAssay.
CCR6 antag: CCR6 (human) receptor antagonism | P51684 | CHO-K1 CCR6 PathHunter beta-arrestin, luminescence, CCL20-stimulated | inhibition, % at 20 µM | actives 0.49% (n = 340,000) | AID 493098;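 active means compounds whose inhibition of the agonist-driven luminescence signal at 20 µM reaches about 50%, limit read from the data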;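 further: cells stimulated with CCL20 at 14 nM final; plate controls were DMSO with CCL20 for no effect and DMSO without agonist for full effect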
APJ antag: antagonists of human APJ apelin receptor | CHO-K1 APJ beta-arrestin complementation, luminescence | inhibition, % at 20 µM | P35414 | actives 0.32% (n = 330,000) | AID 2521;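 active means inhibition above about 40% at 20 µM, limit read from the data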;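 further: cells challenged with 10 nM apelin-13 agonist together with compound; plate controls were apelin-13 plus DMSO wells for no effect and DMSO wells lacking apelin-13 for full effect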
PfGluPho inh: PfG6PD (Plasmodium falciparum) enzyme inhibition; actives 0.78% (n = 350,000); PfGluPho enzyme, NADPH resazurin-diaphorase fluorescence; inhibition, % at 20 µM; AID 504690;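 active means inhibition reaching at least a set limit at 20 µM in the primary screen, cut at about 59% in these data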;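 further: 0% = DMSO wells with substrate and 100% = DMSO wells lacking glucose-6-phosphate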
APJ agonist: agonists of human APJ apelin receptor. CHO-K1 APJ PathHunter beta-arrestin, luminescence; 0% DMSO wells, 100% apelin. AID 2520. actives 0.11% (n = 330,000). activation, % at 20 µM. P35414;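 active means activation more than six SD over the plate average, tested at 20 µM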;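 further: 0% = DMSO alone and 100% = apelin-13 at 10 nM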
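Test system: CHO-K1 APJ beta-arrestin complementation cell line. Amount: cell density 1000 per well. Controls: DMSO negative, 10 nM Apelin-13 positive. Signal: luminescent beta-gal fragment complementation, chemiluminescent substrate. Read-out basis: agonist-driven arrestin binding to APJ. Timing: compound stimulation 90 min at 25 °C, detection 60 min.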
CXCR6 block: CXCR6 (human) receptor inhibition; O00574; CHO-K1 PathHunter CXCR6 beta-arrestin, luminescence; inhibition, % at 20 µM; actives 0.36% (n = 360,000); AID 602244; in the data active means inhibition above about 34%, passing the limit was not always enough;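 further: antagonist mode with CXCL16 agonist at 10 nM final; 0% = 10 nM CXCL16 with DMSO and 100% = unstimulated wells without agonist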
B2AR ag: activates human beta-2 adrenergic receptor causing internalization; P07550; Am2.2-beta2AR cells, FAP receptor internalization, flow cytometry; response, % (concentration not given with the values); actives 0.43% (n = 340,000);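 active means response above a set limit, near 3 SD of response in nonfluorescent compounds, cut at about 42% in these data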
Target sequence (P07550 whole entry, looked up): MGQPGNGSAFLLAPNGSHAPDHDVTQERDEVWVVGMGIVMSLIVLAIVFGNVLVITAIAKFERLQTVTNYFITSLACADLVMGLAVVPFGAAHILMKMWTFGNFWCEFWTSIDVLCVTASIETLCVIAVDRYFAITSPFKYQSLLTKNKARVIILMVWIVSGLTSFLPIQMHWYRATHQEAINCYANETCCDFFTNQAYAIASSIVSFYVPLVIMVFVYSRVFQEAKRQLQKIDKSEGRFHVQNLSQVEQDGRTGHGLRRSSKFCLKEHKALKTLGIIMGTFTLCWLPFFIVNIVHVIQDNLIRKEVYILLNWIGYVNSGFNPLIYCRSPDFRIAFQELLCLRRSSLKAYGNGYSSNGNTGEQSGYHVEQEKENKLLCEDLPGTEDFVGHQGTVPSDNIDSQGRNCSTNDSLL
APJ antag confirm: APJ receptor antagonism confirmation; shares compounds with APJ antag; APJ beta-arrestin recruitment, luminescence, antagonist mode; inhibition, % at 20 µM; actives 66% (n = 950); in the data active means inhibition above about 50%
The depositor's hits bear a star; nt = not tested or not shown. In the library only some 1.7% were active in any assay of this set; here they are far more common.

SMILES	CCR6 antag	APJ antag	PfGluPho inh	APJ agonist	CXCR6 block	B2AR ag	APJ antag confirm
COc1ccc(-c2noc(CCC(=O)N3CCN(c4cccc(F)c4)CC3)n2)cc1	7	nt	-1	nt	-3	1	nt
COc1ccc(C)cc1S(=O)(=O)NCc1ccccn1	nt	nt	18	nt	-4	nt	nt
COc1ccc(NC(=O)CCN(c2ccc(OC)cc2)S(=O)(=O)c2ccc(C)c(C)c2)cc1	12	nt	5	nt	2	-4	nt
COc1ccc(S(=O)(=O)NC(C)C(=O)Nc2ccc3c(c2)OCCO3)cc1OC (stereo unspecified)	5	47*	-12	-4	-12	-1	25
CCCCn1c(NC(=O)c2ccccc2Cl)c(C#N)c2nc3ccccc3nc21	28	43*	26	-13	6	3	36
COc1ccc(CCC(C)N2CCC(CO)(Cc3ccccc3)CC2)cc1 (stereo unspecified)	14	-4	9	-3	-3	1	nt
COc1cc(/C=C2\SC(=S)N(NC(=O)c3ccc(O)cc3)C2=O)ccc1O	59*	56*	-40	-8	42*	-181	92*
Cc1ccc(S(=O)(=O)NCCC(=O)N2CCCCCCC2)cc1C	5	24	31	-6	-1	-1	nt
O=c1c2cc(Br)ccc2[nH]c(=S)n1Cc1ccccn1	56*	59*	-2	-7	51*	-18	93*
COc1cc(C(=O)NCCNC(=O)c2ccco2)cc(OC)c1OC	12	nt	11	nt	0	15	nt
O=C(COc1ccc(Cl)cc1)Nc1ccc(C(=O)O)cc1NC(=O)COc1ccc(Cl)cc1	11	5	-14	-2	11	0	nt
O=C(Nc1sc2c(c1C(=O)O)CCC2)c1cccs1	-4	6	38	-5	6	-3	nt
N=C1/C(=C/c2ccc(-c3cccc(C(=O)O)c3)o2)C(=O)N=C2SC=C(c3ccccc3)N12	57*	40*	-15	-9	21	6	53*
CCCC(C(=O)NNC(=O)c1ccncc1)c1ccccc1 (stereo unspecified)	16	7	-15	-3	-4	1	nt
Cc1ccc2c(c1)nnn2C1CCN(CC(=O)NCCc2nc3ccccc3[nH]2)CC1	57*	41*	-13	-9	29	-8	60*
Cc1nc2cc(C)c(C)cc2o1	1	nt	-2	nt	6	2	nt
O=c1c2cc([N+](=O)[O-])cc([N+](=O)[O-])c2[nH]n1-c1ccccc1	56*	41*	0	-9	39	-10	76*
O=C(c1ccccc1)c1nn(-c2ccccc2)c(=O)cc1-c1ccccc1	nt	nt	nt	nt	0	nt	nt
COC(=O)CN1C(=O)[C@H]2[C@@H](/C=C/c3ccccc3)N3C(=O)CN(CCO)C(=O)[C@@]3(Cc3ccccc3)[C@H]2C1=O	8	22	-5	0	0	-4	nt
CCN1C(=O)/C(=C\C=C2/C=CC=CN2CC)SC1=S	64*	65*	51	-7	54*	-3	122*
COc1ccc(C(=O)/C=C/C(=O)N(CC(=O)NC2CCCCC2)CC2CCCO2)c(O)c1 (stereo unspecified)	87*	56*	51	-4	68*	112*	110*
CN(Cc1ccccc1)C(=S)NC(=O)c1cccs1	22	41*	-2	7	9	-4	33
O=C(N/N=C/c1cc(Cl)cc([N+](=O)[O-])c1O)NC12CC3CC(CC(C3)C1)C2	44	42*	-26	-4	34	3	70*
CC(Oc1cc2oc(=O)c3c(c2cc1Cl)CCC3)C(=O)NCc1ccccn1 (stereo unspecified)	-3	16	4	-2	5	-17	nt
CCCCOc1ccc(SCCCN2CCOCC2)cc1	10	nt	3	nt	-4	-9	nt
SMILES	CCR6 antag	APJ antag	PfGluPho inh	APJ agonist	CXCR6 block	B2AR ag	APJ antag confirm
CN(C(=O)c1cccc(NC(=O)Cc2cccc(NC(=O)C3CCN(C(=O)C4CCCCC4)CC3)c2)c1)C1CCC1	18	nt	-4	nt	6	-2	nt
CCNc1ccc(C(=O)OCC)cc1NC(=O)c1cccc(N(C)C)c1	18	8	-2	-7	8	10	nt
O=S(=O)(c1ccc(Br)cc1F)N1CC[C@H](O)C1	10	nt	-1	nt	-2	-5	nt
N#C/C(=C\c1ccc(O)c(O)c1)C(=O)c1ccc(O)c(O)c1	54*	43*	-16	-7	27	2	57*
O=C(CCc1ccccc1)OCC(=O)c1cccc([N+](=O)[O-])c1	42	66*	-12	-8	16	5	64*
CC1=NN(C(N)=S)C(=O)C1N=Nc1ccc([N+](=O)[O-])cc1 (stereo unspecified)	75*	50*	-8	-10	46*	3	81*
Cc1cc(NC(=O)c2c(F)cccc2F)n(-c2nc3ccccc3[nH]2)n1	27	44*	7	-9	5	-1	5
O=C(NN1C(=O)/C(=C\c2ccc(O)c([N+](=O)[O-])c2)SC1=S)c1ccccc1Cl	60*	55*	0	-7	35	10	102*
COc1cc(/C=C2\SC(=S)N(Nc3ccccc3)C2=O)ccc1O	74*	56*	-52	-7	51*	-11	97*
CC(C)N1CCc2c(sc(NC(=O)c3cc(-c4cccs4)nc4ccccc34)c2C(N)=O)C1	62*	46*	33	-15	17	-42	65*
C=CCn1c(=O)/c(=C2/Sc3cc(OC)ccc3N2C)s/c1=C1\C(=O)N(CC)C(=S)N1C	nt	50*	nt	-9	nt	nt	76*
CC(C)N1CCc2c(sc(NC(=O)c3ccc([N+](=O)[O-])o3)c2C(N)=O)C1	nt	-14	nt	-6	22	29	nt
COc1ccc(CNC(=O)CN(Cc2ccco2)C(=O)CNS(=O)(=O)c2ccc(F)cc2)cc1	8	41*	-13	1	12	-1	-32
Cc1ccc(C(=O)NN2C(=O)/C(=C/c3cn(C)c4ccccc34)SC2=S)cc1	26	nt	11	nt	17	-24	nt
Cc1cc(C)nc(NS(=O)(=O)c2ccc(NC(=S)NC(=O)C3CCCC3)cc2)n1	8	43*	-39	-4	11	4	24
Cc1ccc(CNc2nc(N)c([N+](=O)[O-])c(Nc3cccc(F)c3)n2)cc1	0	41*	0	1	9	-6	26
COCCNc1nnc(SCC(=O)c2ccc3c(c2)OCO3)s1	10	3	4	-4	-2	19	nt
